Screening data: PubChem BioAssay, several laboratories
Neddyl block: cullin neddylation inhibition; P61081+Q13564; 360,000 tested, 0.58% active; AID 651699; TR-FRET cullin neddylation, biochemical; calls only at 25 µM; in the data active = inhibition above about 36%
proCasp3 act: procaspase-3 (human) activation | recombinant procaspase-3 D3A, Ac-DEVD-pNA absorbance 405 nm | AID 463141 | P42574 | 330,000 tested, 0.11% active | activation, % at 8.5 µM;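 active = activation above the mean of all tested compounds plus 3 SD, cut at about 21% in these data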
Target sequence (P42574 whole entry D9A/D28A/D175A): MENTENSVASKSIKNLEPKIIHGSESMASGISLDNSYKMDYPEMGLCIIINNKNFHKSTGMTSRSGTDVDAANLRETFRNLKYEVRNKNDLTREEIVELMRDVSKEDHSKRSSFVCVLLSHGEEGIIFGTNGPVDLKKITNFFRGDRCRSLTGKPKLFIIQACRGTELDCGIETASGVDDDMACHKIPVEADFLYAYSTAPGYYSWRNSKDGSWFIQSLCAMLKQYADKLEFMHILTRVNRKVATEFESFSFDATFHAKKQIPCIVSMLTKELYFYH
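Technique: 405 nm absorbance of p-nitroaniline, reads at 0 and 120 min; Test system: Procaspase-3 D3A mutant; Incubation: 1 h enzyme-compound preincubation, then 2 h substrate reaction, 25 °C; Repeats: singlicate, each compound tested once; Benchmarks: low control DMSO wells, high control DMSO plus 5 µM PC-3 D3A.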
PolyA inh: inhibitors of polyadenylation in S. cerevisiae; S. cerevisiae SKY197-pL101 polyadenylation reporter, beta-gal luminescence; efflux-impaired pdr1/pdr3 knockout yeast; score 100 = 6 SD above DMSO; AID 1875; 300,000 tested, 0.02% active; activity score, % at 12 µM;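 active = lowest replicate activity score at least 50, where 100 means six control SD above control mean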;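 also: yeast exposed to compound for 9 h at 30 °C; higher score means more reporter readthrough which indicates perturbed polyadenylation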
proCasp7 act: counter-screen for procaspase-3 activators: activators of human procaspase-7; recombinant procaspase-7, Ac-DEVD-pNA absorbance 405 nm; D23A/D198A/D206A triple mutant, cannot self-cleave; scale: DMSO 0, 5 µM enzyme 100; P55210; 330,000 tested, 0.093% active; activation, % at 8.5 µM;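 active = percent activation above the screen-wide mean plus 3 SD, cut at about 25% in these data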
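Replicates: singlicate. Assay system: Procaspase-7 triple mutant (PC-7 D3A). Signal: 405 nm absorbance of p-nitroaniline. Times: 1 h preincubation, 2 h reaction. Buffer or medium: Zinc-free HEPES pH 7.4 with 300 mM NaCl, 0.01% Triton X-100. Also added: DEVD-pNA substrate. Benchmarks: DMSO wells as 0%, DMSO with 5 µM added PC-7 as 100%.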
IMP-1 inh-1: inhibitors of Pseudomonas aeruginosa IMP-1 metallo-beta-lactamase; purified IMP-1, nitrocefin hydrolysis, epi-absorbance fluorescence; inhibition, % at 5.6 µM; 290,000 tested, 0.45% active;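 active = inhibition above the mean plus 3 SD of all compounds in the same screening run, cut at about 4.5% in these data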
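System: Purified IMP-1 | Read-out basis: Percent enzyme inhibition | Controls: IMP-1 with DMSO as 0%, enzyme-free DMSO as 100% | Replicates: One well per compound | Doses: 5.6 µM nominal single concentration | Detection: Epi-absorbance fluorescence, 480 nm excitation, 530 nm emission | Incubation: 25 °C, 15 min preincubation, 25 min reaction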
VIM-2 inhibitor: blocks Pseudomonas aeruginosa VIM-2 metallo-beta-lactamase. purified VIM-2, nitrocefin hydrolysis, epi-absorbance fluorescence. inhibition, % at 5.6 µM. 290,000 tested, 0.89% active. AID 1527;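 active = inhibition above the mean of all tested compounds plus 3 SD, cutoff set per screening run, cut at about 7.5% in these data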;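 also: red hydrolysis product quenches plate fluorescence so inhibitors raise well fluorescence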
IMP-1 inh-2: selectivity counter-screen for VIM-2 inhibitors: IMP-1 metallo-beta-lactamase inhibitors | purified IMP-1, nitrocefin hydrolysis, epi-absorbance fluorescence | 1,300 tested, under 10 active | AID 1856 | shares compounds with VIM-2 inhibitor | inhibition, % at 5.6 µM; call rule not given here
VIM-2 FRET ctr: inhibits VIM-2 in FRET assay to exclude epi-absorbance artifacts. shares compounds with VIM-2 inhibitor. purified VIM-2, CCF2 FRET substrate hydrolysis. 1,300 tested, 23% active. inhibition, % at 5.6 µM. AID 1857;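 active = inhibition above the mean of all tested compounds plus 3 SD, cut at about 19% in these data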
TEM-1 counter: selectivity counter-screen for VIM-2 inhibitors: E. coli TEM-1 inhibitors; shares compounds with VIM-2 inhibitor; Purified TEM-1, nitrocefin hydrolysis, epi-absorbance fluorescence; inhibition, % at 5.6 µM; 1,300 tested, 3% active;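 active = inhibition above that campaign's mean inhibition plus 3 SD, cut at about 0.46% in these data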
Target sequence (P62593 whole entry, looked up): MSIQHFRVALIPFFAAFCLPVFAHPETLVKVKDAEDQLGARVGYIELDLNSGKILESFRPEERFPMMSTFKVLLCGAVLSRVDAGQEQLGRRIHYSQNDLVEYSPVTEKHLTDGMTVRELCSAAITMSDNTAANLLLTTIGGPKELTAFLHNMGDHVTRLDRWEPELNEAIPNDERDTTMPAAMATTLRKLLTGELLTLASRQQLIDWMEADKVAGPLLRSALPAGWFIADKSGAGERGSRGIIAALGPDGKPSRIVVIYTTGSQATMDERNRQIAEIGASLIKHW
VIM-2 confirm 2: confirmation of P. aeruginosa VIM-2 metallo-beta-lactamase inhibitors; shares compounds with VIM-2 inhibitor; purified VIM-2, nitrocefin hydrolysis, epi-absorbance; inhibition, % at 5.6 µM; 1,300 tested, 96% active; AID 2187;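 active = inhibition of the VIM-2 beta-lactamase enzyme above about 11% from the earlier first-round screen, limit read from the data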
procasp7 triplic: counter-screen for procaspase-3 activators: activators of human procaspase-7; 210 tested, under 10 active; recombinant procaspase-7, Ac-DEVD-pNA absorbance; asp23/198/206-to-Ala mutant, cannot self-cleave; activation, % at 8.5 µM; AID 488941; shares compounds with proCasp3 act;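 active = mean activation above a set limit taken from an earlier procaspase-7 screen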
proCasp3 confirm: procaspase-3 (human) activation, confirmed. recombinant PC-3 D3A, Ac-DEVD-pNA absorbance 405 nm; 100% is higher-enzyme control. AID 488954. activation, % at 8.5 µM. shares compounds with proCasp3 act. 210 tested, 10% active;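 active = mean activation above a set limit carried over from the earlier primary screen, cut at about 22% in these data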
Neddyl inh conf: cullin neddylation inhibition, confirmation. shares compounds with Neddyl block. TR-FRET cullin neddylation biochemical assay. calls only at 25 µM. 1,800 tested, 13% active. AID 652217; in the data active = inhibition above about 40%;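 also: neddylation substrate is the cullin 1 ring ligase complex with SKP2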
Each line names hits and unclear results; the compound was inactive in the other large screens (follow-up assays come after a bar, where shown). Shown are actives, neighbours in structure and some others; about 1.7% of the full set was active somewhere.

O=C(CSc1ccccc1C(=O)NCc1ccccc1)NC12CC3CC(CC(C3)C1)C2	none
CN(C(=O)C12CC3CC(CC(C3)C1)C2)C1(C)CCS(=O)(=O)C1 (stereo unspecified)	none
O=c1c2ccccc2nc2c3ccccc3c(NCCN3CCOCC3)nn12	VIM-2 inhibitor 17.9 (no result: Neddyl block) | IMP-1 inh-2 inactive | VIM-2 FRET ctr inactive | TEM-1 counter inactive | VIM-2 confirm 2 28.1
CCCOc1ccc(/C=C2/C(=O)ON=C2C)cc1OCC	none
CCCC[n+]1ccn(-c2nc3ccccc3nc2[N-]S(=O)(=O)c2cccs2)c1	Neddyl block active, VIM-2 inhibitor 19 | IMP-1 inh-2 inactive | VIM-2 FRET ctr inactive | TEM-1 counter inactive | VIM-2 confirm 2 21 | Neddyl inh conf inactive
Cc1cc(C)n(CC(=O)NNC(=O)c2cncc(Br)c2)n1	none (no result: PolyA inh, IMP-1 inh-1, VIM-2 inhibitor)
O=C(N/N=C/c1sc(N2CCOCC2)nc1-c1ccccc1)c1ccccc1F	none (no result: Neddyl block)
Cc1c(C#N)c(=O)oc2ccc3ccccc3c12	proCasp3 act 26, VIM-2 inhibitor 31 | IMP-1 inh-2 inactive | VIM-2 FRET ctr inactive | TEM-1 counter inactive | VIM-2 confirm 2 11 | procasp7 triplic inactive | proCasp3 confirm inactive
COc1ccc(NC(=O)c2ccc(Cl)c(S(=O)(=O)N3CC(C)OC(C)C3)c2)cn1 (stereo unspecified)	none (no result: PolyA inh, IMP-1 inh-1, VIM-2 inhibitor)
Cc1c(OC(C)C(=O)NCc2ccccn2)ccc2c3c(c(=O)oc12)CCC3 (stereo unspecified)	Neddyl block active, VIM-2 inhibitor 19 | IMP-1 inh-2 inactive | VIM-2 FRET ctr inactive | TEM-1 counter inactive | VIM-2 confirm 2 28 | Neddyl inh conf active
Cc1ccc(-c2nn(C)c(=O)c3ccccc23)cc1S(=O)(=O)NCCO	none
CC(Oc1ccccc1)C(=O)NC1CCCCCCC1 (stereo unspecified)	none
CCOC(=O)C(=CNc1ccc(NC2=NCC(C)S2)cc1)C(=O)OCC (stereo unspecified)	Neddyl block active, VIM-2 inhibitor 28 | IMP-1 inh-2 inactive | VIM-2 FRET ctr inactive | TEM-1 counter inactive | VIM-2 confirm 2 44 | Neddyl inh conf inactive
CCOC(=O)CC1C(=O)NCCN1C(=O)c1cc2c(=O)n3cccc(C)c3nc2s1 (stereo unspecified)	VIM-2 inhibitor 13.9 (not shown: Neddyl block) | IMP-1 inh-2 inactive | VIM-2 FRET ctr inactive | TEM-1 counter inactive | VIM-2 confirm 2 26.4
O=C(c1cc2c(=O)n3ccccc3nc2s1)N1CCN(Cc2ccc3c(c2)OCO3)CC1	none (not shown: Neddyl block)
COc1ccc(CC(=O)Nc2ccccc2N2CCOCC2)cc1OC	none
Cc1nc2n(n1)C(O)c1cc([N+](=O)[O-])ccc1S2 (stereo unspecified)	none (no result: Neddyl block)
CCc1nc(Nc2ccc(N3CCN(C(C)=O)CC3)cc2)c2oc3ccccc3c2n1	Neddyl block active, VIM-2 inhibitor 82 | IMP-1 inh-2 inactive | VIM-2 FRET ctr inactive | TEM-1 counter inactive | VIM-2 confirm 2 84 | Neddyl inh conf inactive
Cn1nc(-c2ccc(OCC(=O)Nc3cccnc3)cc2)c2ccccc2c1=O	VIM-2 inhibitor 20 | IMP-1 inh-2 inactive | VIM-2 FRET ctr inactive | TEM-1 counter inactive | VIM-2 confirm 2 31
Cc1ccc(-c2csc(C(C)(O)c3cccc(F)c3)n2)cc1C (stereo unspecified)	none (no result: proCasp3 act, PolyA inh, proCasp7 act, IMP-1 inh-1, VIM-2 inhibitor)
CCC1CCCCN1C(=O)c1cc2c(=O)n3cccc(C)c3nc2s1 (stereo unspecified)	Neddyl block active, VIM-2 inhibitor 15 | IMP-1 inh-2 inactive | VIM-2 FRET ctr inactive | TEM-1 counter inactive | VIM-2 confirm 2 21 | Neddyl inh conf inactive
CN(C)CCCNc1c2c(nc3cc(-c4cccc(F)c4)nn13)CCC2	Neddyl block active, VIM-2 inhibitor 13 | IMP-1 inh-2 inactive | VIM-2 FRET ctr inactive | TEM-1 counter inactive | VIM-2 confirm 2 27 | Neddyl inh conf inactive
CC(Oc1ccc(Cl)cc1)C(=O)N1CCCc2ccccc21 (stereo unspecified)	none
Cc1c(OC(C)C(=O)NCC(O)c2ccccc2)ccc2c3c(c(=O)oc12)CCCC3 (stereo unspecified)	VIM-2 inhibitor 11
Cc1cccn2c(=O)c3cc(C(=O)N4CCCC(C)C4)sc3nc12 (stereo unspecified)	Neddyl block active, VIM-2 inhibitor 15 | IMP-1 inh-2 inactive | VIM-2 FRET ctr inactive | TEM-1 counter inactive | VIM-2 confirm 2 21 | Neddyl inh conf inactive
c1cn(-c2ccc(-c3ccnc4ncnn34)cc2)cn1	VIM-2 inhibitor 45 | IMP-1 inh-2 inactive | VIM-2 FRET ctr inactive | TEM-1 counter inactive | VIM-2 confirm 2 63
CCc1ccc(/C=C/c2c[nH]c3ccccc23)[n+](CC)c1	none
CCOC(=O)[C@@H]1[C@H]2COc3cc(OC)ccc3[C@@H]2N2C(=O)N(c3ccccc3)C(=O)[C@@]12C	none (no result: PolyA inh, IMP-1 inh-1, VIM-2 inhibitor)
